Experimental data as given in paper PMC3823002 (Journal of Cellular and Molecular Medicine, 2009).

Assays:
FGF2 = test: STD NMR analysis of peptide/FGF2 interaction; type: binding, human; settings: STD NMR in the presence of 50 μM FGF2, reducing conditions; result in words
Outline: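 500 MHz STD NMR used 50 µM FGF2 plus 1.9 mM peptide in 30 mM phosphate (95% D2O), 8 mM DTT, 40 mM NaCl, pH 6.8. Saturation lasted 3 s, with a 30 ms T1ρ filter and 192 transients. Off-resonance reference minus saturated spectrum gave STD; the factor is ISTD/I0. A peptide-only control was run. Titrations spanned 1:10–1:100 FGF2:peptide at 280 K.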

FGF2/FGFR1 interaction = FGF2/FGFR1 interaction (Homo sapiens, UniProt P09038); test: BIAcore competition: binding of free FGF2 to immobilized sFGFR1; settings: FGF2 50 nM, sFGFR1(IIIc)/Fc chimera-coated BIAcore sensor chip; for effect on binding of FGF2 to immobilized sFGFR1(IIIc)/Fc chimera: peptide 1.0 μM
FGF2/FGFR1 interaction, sequence (P09038 134-288): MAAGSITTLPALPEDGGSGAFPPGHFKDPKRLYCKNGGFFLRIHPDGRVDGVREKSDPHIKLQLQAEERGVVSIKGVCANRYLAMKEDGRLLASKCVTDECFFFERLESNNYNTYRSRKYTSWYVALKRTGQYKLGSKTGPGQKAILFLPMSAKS

endothelial GM7373 cells = test: GM7373 cell proliferation triggered by different mitogenic stimuli; type: cell-based, bovine
[1] = system: VEGF/VEGFR2/KDR interaction; test: BIAcore competition: binding of free VEGF to immobilized sKDR/Fc chimera; parameters: species or system human; settings: 45 nM VEGF injected for 4 min., peptide 300 μM; data not shown
Outline: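 sKDR/Fc (20 µg/ml in 10 mM sodium acetate, pH 5.3) was amine-coupled to an EDC/NHS-activated CM5 chip (~0.06 pmol/mm2), then ethanolamine-neutralized. VEGF (45 nM) was injected for 4 min with or without 300 µM test peptide. Response (RU) was read at end of injection and plotted as percentage of maximal bound analyte.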

[2] = molecular target: Fibroblast growth factor-2 (human); test: SPR

IC50 [2] | Molecule | other results
– | Ac-GRPCA-NH2 | FGF2 binding deduced from STD spectrum (FGF2): still able to bind FGF2
– | H-ARPCA-NH2 | FGF2 binding deduced from STD spectrum (FGF2): absence of STD signals
– | Ac-ARPCG-NH2 | FGF2 binding deduced from STD spectrum (FGF2): absence of STD signals
– | Ac-ARPSA-NH2 | effect on binding of FGF2 to immobilized sFGFR1(IIIc)/Fc chimera (FGF2/FGFR1 interaction): No effect; inhibition of GM7373 cell proliferation, any mitogen (endothelial GM7373 cells; FGF2, FGF1, FGF8b, VEGF, EGF, DAG, TPA or 10% FCS, control peptide): No inhibition; FGF2 binding deduced from STD spectrum (FGF2): reduced STD amplification factor
– | Ac-ARPCA-NH2 | binding of FGF2 to immobilized FGFR1 ID50 (FGF2/FGFR1 interaction): 30 µM; effect on binding of FGF2 to immobilized sFGFR1(IIIc)/Fc chimera (FGF2/FGFR1 interaction): significantly inhibits; GM7373 cell proliferation triggered by FGF2 (endothelial GM7373 cells; FGF2 0.55 nM, peptide 66 μM, 0.4% FCS, 24 hrs, cell counting, triplicate): inhibits; GM7373 cell proliferation triggered by FGF8b (endothelial GM7373 cells; FGF8b 1.66 nM, peptide 66 μM, 24 hrs, cell counting, triplicate): inhibits; binding of VEGF to immobilized sKDR/Fc chimera [1]: did not prevent
80 µM | Ac-GRPCA-NH2 [Ac-GRPCA-NH2] | –
> 3000 µM | Ac-ARPMA-NH2 [Ac-ARPMA-NH2] | –
> 3000 µM | Ac-ARACA-NH2 [Ac-ARACA-NH2] | –
1000 µM | Ac-ARPCG-NH2 [Ac-ARPCG-NH2] | –
1000 µM | Ac-PARAC-NH2 [Ac-PARAC-NH2, scrambled pentapeptide] | –
300 µM | Ac-ESLARPCAPGAPAE-NH2 [PTX3-(97-110) peptide Ac-…-NH2] | –
> 3000 µM | Ac-GRPCG-NH2 [Ac-GRPCG-NH2] | –
2000 µM | Ac-APGAPAEARL-NH2 [PTX3-(104-113) peptide Ac-…-NH2] | –
300 µM | Ac-ESLARPCAPGA-NH2 [PTX3-(97-107) peptide Ac-…-NH2] | –
800 µM | Ac-APCRA-NH2 [Ac-APCRA-NH2, partially scrambled pentapeptide] | –
2000 µM | H-ARPCA-NH2 [H-ARPCA-NH2, non-acetylated pentapeptide] | –
> 3000 µM | Ac-ALPCA-NH2 [Ac-ALPCA-NH2] | –
> 3000 µM | Ac-ARPSA-NH2 [Ac-ARPSA-NH2] | –
> 3000 µM | Ac-ARPVA-NH2 [Ac-ARPVA-NH2] | –
500 µM | Ac-ARPCAPGAPAEARL-NH2 [PTX3-(100-113) peptide Ac-…-NH2] | –
